Cneo AK release = causes C. neoformans cell lysis; adenylate kinase release luminescence, 4 h; normalised: neutral wells 0, clomiphene wells 100; lysis activity, % at 15 µM; 0.2% of 360,000 active;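 active = mean lysis activity across replicates of at least 80%, whatever share of replicates individually reach that level; inactive = mean lysis activity below 80%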
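Assay system: C. neoformans cells. Amount: yeast cell density of 5 × 10^6 cells/mL. Technique: AK luminescence. Buffer or medium: YPD. Times: static 4 h at 37 °C with compound, 1 h detection. Dosing: single-point compound dose. Read-out: lysis from increased AK signal.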
CFTR F508del cor = CFTR F508del correction in bronchial cells; activity (quench increase), % at 7.58 µM; CFBE cells, YFP halide quenching; stimulated with forskolin plus potentiator P3; % fluorescence drop versus neutral controls; 0.36% of 350,000 active;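 active = mean added fluorescence quench of at least 8% versus neutral control, with both replicates also reaching 8%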;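 also: cells transiently co-express mutant CFTR-F508del with the halide-sensitive YFP; corrector assay measuring rescue of mutant channel to the surface after 24 h compound exposure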
PDI turbidity = inhibitors of human protein disulfide isomerase | P07237 | PDI insulin aggregation turbidity, A650, 90 min | inhibition, % at 10 µM | 0.052% of 350,000 active | AID 588391;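 active = mean inhibition across replicates of 30% or more, whatever share of single replicates reach that level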
Target sequence (P07237 whole entry, looked up): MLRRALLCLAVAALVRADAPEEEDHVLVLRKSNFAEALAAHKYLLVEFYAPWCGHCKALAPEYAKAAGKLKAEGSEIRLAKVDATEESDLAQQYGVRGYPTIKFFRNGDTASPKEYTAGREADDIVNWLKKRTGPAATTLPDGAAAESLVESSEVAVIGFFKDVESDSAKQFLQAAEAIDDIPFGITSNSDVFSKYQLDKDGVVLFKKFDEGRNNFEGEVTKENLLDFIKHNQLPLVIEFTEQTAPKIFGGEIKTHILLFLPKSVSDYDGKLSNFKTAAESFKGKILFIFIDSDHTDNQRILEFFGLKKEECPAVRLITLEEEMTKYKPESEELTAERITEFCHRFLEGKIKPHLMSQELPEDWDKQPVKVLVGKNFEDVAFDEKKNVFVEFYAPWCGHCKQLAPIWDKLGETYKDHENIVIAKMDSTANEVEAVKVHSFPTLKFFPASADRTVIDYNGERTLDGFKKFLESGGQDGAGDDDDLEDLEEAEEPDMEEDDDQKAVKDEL
ERp5 inh = inhibitors of human ERp5. ERp5 insulin aggregation, absorbance 650 nm, 90 min. 0.05% of 350,000 active. inhibition, % at 9.99 µM. Q15084;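 active = mean replicate inhibition above about 25%, with every replicate also reaching it, limit read from the data, passing the limit was not always enough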
Statin myotox sup = suppression of simvastatin myotoxicity; C2C12 myotubes + simvastatin, ATP luminescence, 48 h; scaled: DMSO 0, geranylgeraniol control 100; rescue of ATP level, % at 7.49 µM; 0.78% of 330,000 active; AID 602340;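 active = mean ATP rescue above about 67%, or every replicate alone reaching that limit, limit read from the data, passing the limit was not always enough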;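 also: myotubes were challenged with 10 µM simvastatin during compound exposure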
DENV2 CPE = protects cells from dengue virus 2 cytopathic effect. DENV2-infected cells, cytopathic effect rescue, plate reader. AID 651640. CPE inhibition, % at 9.99 µM. 1.7% of 350,000 active; in the data active = CPE inhibition above about 20%, passing the limit was not always enough; tested in BHK-21 cells;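 also: 0% = median of neutral control wells and 100% = median of positive control wells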
* = called active by the depositor; u = inconclusive; x = no result shown. An excerpt weighted towards active compounds, which were near 2.3% of everything screened.

SMILES | Cneo AK release | CFTR F508del cor | PDI turbidity | ERp5 inh | Statin myotox sup | DENV2 CPE
CCOC(=O)c1ccc(S(=O)(=O)N2CCC(C(=O)OCC)CC2)cc1 | -1 | -3 | -3 | 1 | -2 | x
CCCCN(C(=O)CSc1nnc(-c2ccccc2)o1)c1c(N)n(CCC)c(=O)[nH]c1=O | -3 | -1 | 1 | -2 | 5 | 79*
CCOC(=O)c1c(SCCN2CCCCC2)n(-c2ccccc2)c(=S)n(-c2ccccc2)c1=O | x | -2 | 6 | -7 | x | 23*
CCCNC(=O)N1CCC2(CC1)CN(S(C)(=O)=O)[C@@H](CO)c1c2c2ccc(OC)cc2n1C | x | -2 | x | 1 | x | 10
O=C(O)CNC(=O)/C(=C/c1cccc([N+](=O)[O-])c1)NC(=O)c1ccco1 | 4 | 1 | -37 | 5 | x | -12
COc1ccccc1C(=O)Nc1ccc2c(c1)OC[C@H](C)NC[C@H](C)[C@@H](OC)CN(C)C2=O | x | 1 | x | -1 | x | 11
COc1ccc(O)c(C(=O)c2cc(C#N)c(=O)n(CC3CCCO3)c2)c1 (stereo not drawn) | -1 | x | -1 | x | x | x
O=C(C[C@H]1CC[C@H]2[C@@H](COC[C@H](O)CN2Cc2cc(F)ccc2F)O1)N[C@H]1CCN(Cc2ccccc2)C1 | 6 | -1 | x | 1 | 4 | 0
Cc1cc(=S)[nH]c2c(C)cccc12 | 1 | x | -20 | x | 74* | x
C[C@@H](NC(=O)c1nc[nH]c1C(=O)N(C)Cc1ccccc1)c1ccccc1 | 1 | -1 | 9 | 9 | 2 | 35*
Cc1ccc(CCNC(=O)C23CN(Cc4ccccc4)CC2C(c2ccc([N+](=O)[O-])cc2)=NO3)cc1 (stereo not drawn) | 2 | 0 | 6 | 8 | 5 | -2
Cc1ccc(S(=O)(=O)N2C[C@H]3O[C@H](CNS(=O)(=O)c4ccccc4C)CC[C@H]32)cc1 | x | -1 | x | -1 | x | -4
Cc1ccccc1S(=O)(=O)N1CC[C@@H]2[C@H](CO)Nc3ccc(-c4ccccc4F)cc3[C@@H]21 | -3 | -2 | x | 7 | -31 | 43*
CCCCN(CCNP(=O)(OCC)OCC)CP(=O)(OCC)OCC | 1 | x | 0 | x | 72* | x
O=C(c1cccnc1)N1C[C@@H]2[C@H](c3ccccc31)[C@H](CO)N2CC1CCCCC1 | 1 | -2 | x | 8 | -14 | 29*
C[C@@H]1CN([C@@H](C)CO)C(=O)c2c(c3ccccc3n2C)-c2ccccc2CO[C@@H]1CN(C)S(=O)(=O)c1ccc(Cl)cc1 | 100* | -1 | x | 19 | 53 | -14
COc1ccc2c3c([nH]c2c1)[C@@H](CO)N(C(=O)CN1CCOCC1)CC31CCN(C(C)=O)CC1 | x | -3 | x | x | x | -8
COc1cc(C(=O)Oc2ccccc2N)cc(OC)c1OC | 92* | x | -12 | x | 11 | x
O=C(NCc1ccccc1)/C(=C\c1cccc([N+](=O)[O-])c1)NC(=O)c1ccco1 | 0 | 1 | -9 | -1 | -10 | 46*
CCCNC(=O)C[C@@H]1CC[C@@H]2[C@H](COC[C@H](O)CN2C(=O)Nc2c(C)noc2C)O1 | -2 | 0 | x | 1 | -8 | 2
O=C(NCC[C@H]1CC[C@@H](NS(=O)(=O)c2ccc(F)cc2)[C@H](CO)O1)Nc1ccc(Cl)cc1 | 14 | -1 | x | 3 | 12 | -5
CCCCNc1c(-c2ccc(OC)c(SC(C)CC)c2)nc2cc(C)ccn12 (stereo not drawn) | 3 | 3 | 6 | 1 | -146 | -6
COc1cccc(C(=O)c2c[nH]c(C(=O)NCCCN3CCOCC3)c2)c1 | x | 15* | -1 | 2 | x | -2
Cc1ccc(S(=O)(=O)N(C)C[C@H]2Oc3c(NC(=O)c4cnccn4)cccc3C(=O)N([C@H](C)CO)C[C@H]2C)cc1 | 1 | 4 | x | -3 | 14 | -3
CC(C)(C)[C@@H]1C=C(C(=O)N2CCOCC2)O[C@H](OCc2ccc(CO)cc2)C1 | 28 | 0 | 2 | -7 | -7 | -1
SMILES | Cneo AK release | CFTR F508del cor | PDI turbidity | ERp5 inh | Statin myotox sup | DENV2 CPE
COc1cccc([C@@H]2CC=C(C(=O)O)[C@H](c3ccccc3F)N2S(=O)(=O)c2ccc(C)cc2)c1 | 4 | 3 | 4 | 4 | -7 | 21*
CCOC(=O)C1CCCN(C(=O)c2cc3c(-c4cccc(OC)c4)nn(C)c3s2)C1 (stereo not drawn) | -2 | x | 6 | x | 96* | x
CCC(=O)N1CC[C@H]2[C@H](CO)Nc3ccc(-c4ccc(F)cc4)cc3[C@H]21 | 1 | 1 | x | -2 | 21 | u
O=C(c1ccc(F)cc1)N1CC(=O)N2[C@H](CO)[C@H](c3ccc(C#CC4CCCC4)cc3)[C@H]2C1 | x | 1 | x | 4 | x | -26
C[C@@H]1CCCCO[C@H](CN(C)C)[C@H](C)CN([C@H](C)CO)C(=O)c2cc(NC(=O)Nc3ccc4c(c3)OCO4)ccc2O1 | 2 | 1 | x | 1 | 3 | 10
CNC[C@H]1OCCCC[C@@H](C)Oc2ccc(NC(=O)Cc3ccccc3)cc2C(=O)N([C@H](C)CO)C[C@H]1C | 1 | -3 | x | 1 | 10 | -5
C[C@@H]1CCCCO[C@@H](CN(C)C(=O)Nc2ccc(F)cc2)[C@@H](C)CN([C@H](C)CO)C(=O)c2cc(NS(=O)(=O)c3ccccc3)ccc2O1 | -5 | 1 | x | 1 | x | 31*
CN1C(=O)c2cc(NC(=O)Nc3cccc(Cl)c3)ccc2OC[C@@H]2O[C@@H](CC(=O)NCCc3ccncc3)CC[C@@H]21 | -1 | 1 | x | 2 | -5 | -10
CC(C)(C)c1ccc(C(=O)Nc2ccc(C(=O)NCc3cccnc3)cc2)cc1 | 0 | -4 | 3 | 2 | -55 | 2
CO[C@H]1CN(C)C(=O)c2cc(NC(=O)NC3CCCC3)ccc2OC[C@@H](C)N(C)C[C@@H]1C | x | 0 | x | 4 | x | -5
